The IC50 is the concentration that inhibits the measured activity by half.

Test [1] is filed under the species Mus musculus. The test can be described thus: Relative potency of compound verses morphine for analgesic activity in mice. The format is functional.
Test [2] addresses Delta-type opioid receptor (Mus musculus, UniProt P32300). Put plainly: Inhibitory potency against delta Opioid receptor delta 1 in longitudinal muscle preparation of mouse vas deferens.
A further test has as its target Mu-type opioid receptor (Cavia porcellus, UniProt P97266). The test can be described thus: Inhibitory potency against Opioid receptor mu 1 in longitudinal muscle preparation of guinea pig ileum. It counts as tissue-based. The essentials:
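Guinea pig ileum was electrically stimulated to contract, and inhibition was measured at six concentrations per compound, with six to eight assays each. Methionine-enkephalin served as the internal standard in every assay. IC50 was obtained by regression analysis.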

The nature of test [3]: Ratio of IC50 evaluated in GPI to MVD. It counts as functional. The essentials: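 IC50 values were determined on electrically stimulated guinea pig ileum and on mouse vas deferens. Each used six concentrations with six to eight assays each, methionine-enkephalin as internal standard, and regression analysis. The ratio is GPI IC50 over MVD IC50.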
Test [4] deals with Mus musculus. The test can be described thus: Analgesic activity of compound (1.46+diprenorphine) in mice after icv administration. The format is functional. The essentials:
(§1)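 Swiss mice (20–22 g) got naloxone 1 mg/kg sc or diprenorphine 0.5 mg/kg sc 15 min before icv compound, given in saline in a constant 5 μL. Hind-paw lick latency on a 65 ± 1 °C hot plate was read 15 min after icv injection. Mice with control latency over 9 s were excluded. Values are mean ± SEM, with n.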

Test [5] relates to Mus musculus. Put plainly: Analgesic activity of compound (1.46+naloxone) in mice after icv administration. The format is functional. The method, boiled down: as §1
The subject of test [6] is Mus musculus. The test can be described thus: Analgesic activity of compound (1.46 nM) in mice after icv administration. It counts as functional. The method, boiled down:
(§2)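 Swiss mice (20–22 g) got icv injections of compound freshly dissolved in saline, in a constant 5 μL. Hind-paw lick latency on a 65 ± 1 °C hot plate was read 15 min after injection. Animals with control latency above 9 s were rejected. Values are mean ± SEM, with n per group.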

The test system of test [7] is Mus musculus. Put plainly: Analgesic activity of compound (1.48 nM) in mice after icv administration. It counts as functional. The essentials:
as §2

Test [8] relates to Mus musculus. The test can be described thus: Analgesic activity of compound (2.66 nM) in mice after icv administration. The format is functional. The method, boiled down:
as §2

The test system of test [9] is Mus musculus. Put plainly: Analgesic activity of compound (1.98 nM) in mice after icv administration. It counts as functional. The essentials:
as §2

Test [10] has as its system Mus musculus. The test can be described thus: Analgesic activity of compound (1.45 nM) in mice after icv administration. It counts as functional. The essentials: as §2

Chain of Delta-type opioid receptor (P32300 whole entry): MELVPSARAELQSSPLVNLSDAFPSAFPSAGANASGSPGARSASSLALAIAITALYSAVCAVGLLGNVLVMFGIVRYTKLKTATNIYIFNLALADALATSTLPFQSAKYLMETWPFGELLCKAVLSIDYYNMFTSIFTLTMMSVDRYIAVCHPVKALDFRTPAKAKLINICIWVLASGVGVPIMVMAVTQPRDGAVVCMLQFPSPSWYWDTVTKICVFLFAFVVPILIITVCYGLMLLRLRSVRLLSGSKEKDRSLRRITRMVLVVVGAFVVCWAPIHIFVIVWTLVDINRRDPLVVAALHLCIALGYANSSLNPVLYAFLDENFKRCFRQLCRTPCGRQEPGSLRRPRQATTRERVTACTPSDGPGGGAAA
Chain of Mu-type opioid receptor (P97266 whole entry): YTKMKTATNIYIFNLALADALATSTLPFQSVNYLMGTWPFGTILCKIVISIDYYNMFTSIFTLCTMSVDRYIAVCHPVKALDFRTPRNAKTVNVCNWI

The molecule H-YMGFP-NH2 had a Relative potency in the test filed under Mus musculus [1] of 25. Also, the IC50 in [2] was found to be 23.1 nM; at Mu-type opioid receptor, 21.9 nM. In [3], the Ratio worked out at 0.95.

Regarding `CC(C)C[C@H](NC(=O)[C@H](Cc1ccccc1)NC(=O)CNC(=O)[C@H](CO)NC(=O)[C@@H](N)Cc1ccc(O)cc1)C(=O)N[C@H](C(=O)O)[C@@H](C)O`, the figures for the “Hind-paw lick latency time” value in the test on Mus musculus [4], in the test on Mus musculus [5] and in the test on Mus musculus [6] were 6.6 s, 10.5 s and 32.6 s, respectively. This molecule also yielded an IC50 at Mu-type opioid receptor of 360 nM.

In the test filed under Mus musculus [1], `C[C@H](NC(=O)[C@@H](N)Cc1ccc(O)cc1)C(=O)NCC(=O)N(C)[C@@H](Cc1ccccc1)C(=O)N[C@@H](CC[S+](C)[O-])C(=O)O` (stereo not given in full) registered a Relative potency of over 100. Besides, the concentration for half-maximal inhibition (IC50) in test [2] was determined as 15.7 nM; against Mu-type opioid receptor it was 7.2 nM. Besides, the Ratio in test [3] came out at 0.46.

`CC(C)C[C@@H](NC(=O)[C@H](Cc1ccccc1)NC(=O)CNC(=O)[C@@H](C)NC(=O)[C@@H](N)Cc1ccc(O)cc1)C(=O)O` [DADLE]: the IC50 at Mu-type opioid receptor was 47.8 nM.

In the case of H-YGGFMT-OH, the “Hind-paw lick latency time” value with Mus musculus [7] came out at 6.5 s. The same molecule returned a Relative potency in the test listed under Mus musculus [1] of over 0.1. For the same molecule, the results for the IC50 (in test [2]; against Mu-type opioid receptor) were 6.1 nM and 380 nM, respectively. The Ratio in [3] is 62.

`CSCC[C@H](NC(=O)[C@H](Cc1ccccc1)NC(=O)CNC(=O)CNC(=O)[C@@H](N)Cc1ccc(O)cc1)C(=O)O` registered a half-maximal inhibitory concentration (IC50) at Mu-type opioid receptor of 200 nM.

For the molecule `CN1CC[C@]23c4c5ccc(O)c4O[C@H]2[C@@H](O)C=C[C@H]3[C@H]1C5` [MORPHINE], the “Hind-paw lick latency time” value in the test on Mus musculus [8] was 25.2 s.

Consider `CC(C)CC(C)NC(=O)CNC(=O)[C@H](C)NC(=O)[C@@H](N)Cc1ccc(O)cc1` (stereo not given in full), for which, in the test on Mus musculus [9], the “Hind-paw lick latency time” value worked out at 25 s. The same molecule came in with a Relative potency in the test filed under Mus musculus [1] of 1. Also, the 50% inhibitory concentration (IC50) is 1220 nM in [2] and 182 nM on Mu-type opioid receptor. In test [3], the Ratio is 0.15.

On to H-YAGFMT-OH, for which the “Hind-paw lick latency time” value with Mus musculus [10] amounted to 29.3 s. For the same molecule, the Relative potency in the test filed under Mus musculus [1] amounted to 2. Moreover, the IC50 in [2] is 1.09 nM; against Mu-type opioid receptor, 240 nM. Further, the Ratio in test [3] is 220.

(Values after ChEMBL document CHEMBL1121721 (J Med Chem, 1981).)
